Test results published in publication PMC3254186 (Frontiers in Pharmacology, 2011).

Key:
Format in all cases: cell-based
Kir3.1/3.4 = biological target: T1, Kir3.1/3.4 (Homo sapiens, UniProt P48544+P48549); assay: Two-electrode voltage clamp in Xenopus oocytes, Kir3.1/3.4; details: TEVC oocytes, 25 μM, mean ± SEM, n = 6
T1 sequence (P48549 1-501): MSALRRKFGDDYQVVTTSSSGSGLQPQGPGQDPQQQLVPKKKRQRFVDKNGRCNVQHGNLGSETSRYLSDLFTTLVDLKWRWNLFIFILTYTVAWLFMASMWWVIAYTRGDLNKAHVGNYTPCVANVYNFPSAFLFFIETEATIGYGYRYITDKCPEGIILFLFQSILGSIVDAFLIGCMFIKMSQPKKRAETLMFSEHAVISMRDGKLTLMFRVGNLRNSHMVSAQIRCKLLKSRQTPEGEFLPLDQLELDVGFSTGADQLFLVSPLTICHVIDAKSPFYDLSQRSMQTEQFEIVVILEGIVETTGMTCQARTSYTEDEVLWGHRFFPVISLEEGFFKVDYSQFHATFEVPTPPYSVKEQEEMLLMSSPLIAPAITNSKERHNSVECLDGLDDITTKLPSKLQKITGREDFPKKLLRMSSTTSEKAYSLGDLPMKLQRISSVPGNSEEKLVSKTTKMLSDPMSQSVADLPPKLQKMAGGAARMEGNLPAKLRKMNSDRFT
T1 sequence (P48544 1-419): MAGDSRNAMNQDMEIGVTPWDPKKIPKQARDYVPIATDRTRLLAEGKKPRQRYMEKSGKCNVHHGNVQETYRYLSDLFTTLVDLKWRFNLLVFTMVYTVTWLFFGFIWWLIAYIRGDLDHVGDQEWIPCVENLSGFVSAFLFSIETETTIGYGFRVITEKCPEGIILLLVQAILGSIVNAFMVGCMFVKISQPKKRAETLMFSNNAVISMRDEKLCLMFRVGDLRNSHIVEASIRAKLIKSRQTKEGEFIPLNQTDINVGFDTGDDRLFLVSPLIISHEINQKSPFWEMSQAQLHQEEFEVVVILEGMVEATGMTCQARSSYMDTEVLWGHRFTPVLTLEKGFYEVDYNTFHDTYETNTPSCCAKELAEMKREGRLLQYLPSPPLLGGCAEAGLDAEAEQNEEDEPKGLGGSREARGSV
In short: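 Xenopus oocytes were injected with Kir3.1/3.2 or Kir3.1/3.4 cRNA and voltage-clamped with two electrodes at 20–23°C, with current at −80 mV followed over time. The bath was switched from K+-free to 90 mM K+ to activate the channel. Test compound in 90K was applied continuously at graded concentrations, then 2 mM Ba2+ was added. A final 0K switch measured leak. Time constant derived (n = 6 at 25 μM). Percent inhibition n = 4–6.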

Kir1.1 (S44D) = biological target: T2, Kir1.1 (S44D) (Rattus norvegicus, UniProt P35560, S44D); assay: Tl+ flux assay, tetracycline-inducible Kir1.1-S44D T-REx-HEK-293 cells; details: IC50 Kir1.1, Tl+ flux, mean ± SEM (n = 3)
T2 sequence (P35560 1-391 S44D): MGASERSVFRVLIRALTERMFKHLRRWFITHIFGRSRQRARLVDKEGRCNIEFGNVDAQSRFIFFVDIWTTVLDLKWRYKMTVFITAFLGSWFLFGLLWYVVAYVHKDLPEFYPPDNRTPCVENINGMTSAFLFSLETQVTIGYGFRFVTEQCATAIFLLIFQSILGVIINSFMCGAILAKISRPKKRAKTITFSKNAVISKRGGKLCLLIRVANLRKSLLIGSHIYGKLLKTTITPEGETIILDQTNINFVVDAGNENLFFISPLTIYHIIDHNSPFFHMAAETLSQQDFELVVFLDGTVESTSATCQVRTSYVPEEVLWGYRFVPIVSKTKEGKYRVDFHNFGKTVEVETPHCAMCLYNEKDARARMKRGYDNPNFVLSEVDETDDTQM
In short: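 Monoclonal C1 T-REx-HEK-293 Kir1.1-S44D cells were grown in DMEM with 10% FBS, penicillin/streptomycin, 5 μg/mL blasticidin S and 250 μg/mL hygromycin. Channel expression was induced overnight with tetracycline. Cells were loaded with FluoZin-2 and pre-treated with test compound from 1:3 serial dilutions. Extracellular Tl+ was then added and fluorescence imaged kinetically at 20–23°C. CRC, mean ± SEM, n = 3.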

Kir2.3 = biological target: T3, Kir2.3 (Homo sapiens, UniProt P48050); assay: Whole-cell patch clamp, T-REx-HEK-293-Kir2.3 cells
T3 sequence (P48050 1-445): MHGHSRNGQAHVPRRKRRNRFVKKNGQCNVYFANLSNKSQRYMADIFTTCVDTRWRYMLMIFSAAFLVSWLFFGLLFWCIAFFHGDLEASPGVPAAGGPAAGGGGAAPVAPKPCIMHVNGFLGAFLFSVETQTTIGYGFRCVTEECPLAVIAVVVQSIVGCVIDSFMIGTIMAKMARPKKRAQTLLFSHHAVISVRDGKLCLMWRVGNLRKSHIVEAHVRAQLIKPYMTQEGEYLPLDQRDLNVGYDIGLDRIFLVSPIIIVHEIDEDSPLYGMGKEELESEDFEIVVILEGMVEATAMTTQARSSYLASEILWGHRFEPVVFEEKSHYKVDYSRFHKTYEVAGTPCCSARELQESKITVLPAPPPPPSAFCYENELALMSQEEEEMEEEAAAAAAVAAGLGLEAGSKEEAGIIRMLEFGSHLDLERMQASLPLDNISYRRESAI
In short: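 Monoclonal T-REx-HEK-293-Kir2.3 cells were patched after overnight induction with tetracycline (1 μg/mL). Pipette: 135 mM KCl, 1 mM MgCl2 (reduced against rundown), 1 mM EGTA, 10 mM HEPES, 2 mM Na2ATP, pH 7.3. Bath: 135 mM NaCl, 5 mM KCl, pH 7.4. Held at −75 mV and ramped −120 to 120 mV every 5 s, at 20–23°C. Test compound was bath-applied, then 2 mM BaCl2. CRC n = 4–6. τ taken from the time course.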

Cc1ccc(OCC(O)Cn2c(=N)n(Cc3ccccc3)c3ccccc32)cc1 (stereo not shown) [Compound 1, 1-(3-benzyl-2-imino-2,3-dihydro-1H-benzo[d]imidazol-1-yl)-3-(p-tolyloxy)propan-2-ol]
time constant (τ) for inhibition of Kir3.1/3.4 currents (Kir3.1/3.4): 27 ± 5 s
IC50 (Kir1.1 (S44D)): 10.8 ± 3.8 µM
IC50 (Kir2.3; IC50 Kir2.3, whole-cell patch clamp, T-REx-HEK-293-Kir2.3): ~1 µM
time constant for inhibition of Kir2.3 (Kir2.3; whole-cell patch clamp, 30 μM, mean ± SEM, n = 4): 23 ± 2 s
